# Test results: ChEMBL document CHEMBL1142419, “Antimycobacterial activities of novel 2-(sub)-3-fluoro/nitro-5,12-dihydro-5-oxobenzothiazolo[3,2-a]quinoline-6-carboxylic acid” (Bioorg Med Chem, 2008)
# What was measured:
# Mus musculus [1] = test: Phototoxicity in Swiss albino mouse assessed as ear thickness at 140 mg/kg, po after 4 hrs of irradiation; type: organism-based; design: dose 140 mg/kg, route oral; settings: in vivo
# Outline: (§1)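 Female Swiss albino mice (about 2 months, 20–25 g), fasted at least 18 h, received a single oral gavage of 140 mg/kg. Groups: six per group; lomefloxacin HCl 140 mg/kg; vehicle 0.5% aqueous sodium carboxymethylcellulose at 10 ml/kg. Mice were UV-irradiated for 4 h (about 18 J/cm²). Both ears were scored for erythema, edema and ear thickness (left/right averaged) pre-dose, at end of irradiation, and at about 24, 48, 72 and 96 h. Ear thickness change from baseline was tested by Student's t-tests.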
# Mus musculus [2] = test: Phototoxicity in Swiss albino mouse assessed as ear thickness at 140 mg/kg, po after 48 hrs of irradiation; type: organism-based; design: dose 140 mg/kg, route oral; settings: in vivo; outline: as §1
# Vero = test: Cytotoxicity against african green monkey Vero cells after 72 hrs by MTT assay; type: cell-based; settings: Chlorocebus sabaeus
# Outline: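 Vero mammalian cells were exposed to compounds for 72 h, with testing at 62.5 µg/ml. Viability was read as cellular conversion of MTT to formazan (non-radioactive cell proliferation kit), and IC50 was reported.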
# [3] = Selectivity index, ratio of IC50 for african green monkey Vero cells to MIC for Mycobacterium tuberculosis H37Rv; type: functional
# Outline: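 Vero cells were exposed for 72 h, with viability read by MTT conversion to formazan to give the IC50. The MIC against H37Rv was by duplicate agar dilution on OADC-supplemented Middlebrook 7H11 agar. Index = Vero IC50 / MIC.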
# [4] = Inhibition of Mycobacterium smegmatis DNA gyrase supercoiling activity; design: species or system Mycolicibacterium smegmatis
# Mus musculus [5] = test: Phototoxicity in Swiss albino mouse assessed as ear thickness at 140 mg/kg, po after 96 hrs of irradiation; type: organism-based; design: dose 140 mg/kg, route oral; settings: in vivo; outline: as §1
# Mus musculus [6] = test: Phototoxicity in Swiss albino mouse assessed as ear thickness at 140 mg/kg, po after 24 hrs of irradiation; type: organism-based; design: dose 140 mg/kg, route oral; settings: in vivo; outline: as §1
# [7] = test system: Mycobacterium tuberculosis; test: Antimycobacterial activity against Mycobacterium tuberculosis ATCC 35801 infected in CD1 mouse assessed as bacterial load in lung at 50 mg/kg, ip after 10 days; type: functional; settings: route intraperitoneal
# Outline: (§2)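 Six-week-old female CD-1 mice, six per group, infected intravenously via caudal vein with ~10⁷ viable M. tuberculosis ATCC 35801. Intraperitoneal dosing began 10 days after inoculation and ran 10 days. On day 35 post-infection, spleens and right lungs were removed and homogenized. Serial 10-fold dilutions were plated on 7H10 agar (37 °C, ambient air, 4 weeks). Log CFU compared against vehicle-treated controls.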
# Mus musculus [8] = test: (§3) Phototoxicity in Swiss albino mouse assessed as erythema incidence at 140 mg/kg, po after 48 hrs of irradiation; type: organism-based; design: dose 140 mg/kg, route oral; settings: in vivo; outline: as §1
# [9] = test system: Mycobacterium tuberculosis; test: Antimycobacterial activity against Mycobacterium tuberculosis H37Rv by agar dilution method; type: functional
# Outline: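 MIC by agar dilution on Middlebrook 7H11 agar supplemented with OADC, following an NCCLS-like procedure, run in duplicate. The MDR-TB clinical isolate was resistant to isoniazid, rifampicin, ethambutol and ofloxacin.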
# [10] = test system: Mycobacterium tuberculosis; test: Antimycobacterial activity against Mycobacterium tuberculosis ATCC 35801 infected in CD1 mouse assessed as bacterial load in spleen at 50 mg/kg, ip after 10 days; type: functional; settings: route intraperitoneal; outline: as §2
# Mus musculus [11] = test: Phototoxicity in Swiss albino mouse assessed as erythema incidence at 140 mg/kg, po after 24 hrs of irradiation; type: organism-based; design: dose 140 mg/kg, route oral; settings: in vivo; outline: as §1
# [12] = test system: Mycolicibacterium smegmatis; test: Antimycobacterial activity against Mycobacterium smegmatis MC2 by agar dilution method; type: functional
# Outline: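 Agar dilution on Middlebrook 7H11 agar supplemented with OADC, following an NCCLS-like procedure; MIC determined in duplicate against M. smegmatis ATCC 14468 (MC²).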
# Mus musculus [13] = test: Phototoxicity in Swiss albino mouse assessed as erythema incidence at 140 mg/kg, po after 96 hrs of irradiation; type: organism-based; design: dose 140 mg/kg, route oral; settings: in vivo; outline: as §1
# Mus musculus [14] = test: Phototoxicity in Swiss albino mouse assessed as ear thickness at 140 mg/kg, po after 72 hrs of irradiation; type: organism-based; design: dose 140 mg/kg, route oral; settings: in vivo; outline: as §1
# Mus musculus [15] = test: as §3; type: organism-based; design: dose 140 mg/kg, route oral; settings: in vivo; outline: as §1; remark: listed apart in the source
smiles,measurement,setting,value
CCN(CC)C(=O)C1CCCN(c2cc3c(cc2F)c(=O)c(C(=O)O)c2sc4ccccc4n23)C1 (stereo unspecified),Activity,Mus musculus [1],0.29 mm
same,Activity,Mus musculus [2],0.29 mm
same,IC50,Vero,126 µM
same,Selectivity index,[3],1576
same,IC50,[4],40 µg/mL
same,Activity,Mus musculus [5],0.28 mm
same,Activity,Mus musculus [6],0.29 mm
same,Log10 cfu,[7],5.21
same,Activity,Mus musculus [8],Non-toxic
same,MIC,[9],0.18 µM
same,Log10 cfu,[10],5.9
same,Activity,Mus musculus [11],Non-toxic
same,MIC,[12],3.15 µM
same,Activity,Mus musculus [13],Non-toxic
same,Activity,Mus musculus [14],0.3 mm
same,Activity,Mus musculus [15],Non-toxic
